Experimental data from ChEMBL document CHEMBL5705906 (Nat Commun, 2017).
Activity calls are given as the source filed them. No cut-off for these calls is given here.

Assays:
[1] = tested on: PC-9; assay: Inhibition of EGFR T790M/del19 mutant in human PC-9 cells assessed as reduction in EGFR phosphorylation at 10 to 1000 nM by Western blotting analysis; format: cell-based; settings: dose 10-1000 nM
[2] = tested on: PC-9; assay: Anti-tumor activity against EGFR T790M/del19 mutant expressing gefitinib-resistant human PC-9 cells xenografted in Balb-c nu/nu mouse assessed as prolonged survival at 50 mg/kg, po administered for 42 days; format: functional, organism-based; settings: time 42.0 day
[3] = tested on: BaF3; assay: Inhibition of EGFR-C797S/T790M/del19 mutant in mouse BaF3 cells assessed as reduction in S6 phosphorylation at 10 to 1000 nM by Western blotting analysis; format: cell-based; settings: dose 10-1000 nM
[4] = tested on: NCI-H460; assay: Anticancer activity against KRAS-mutated human NCI-H460 cells assessed as reduction in cell viability at 1 to 10000 nM incubated for 72 hrs by CellTiter-Glo assay; format: functional, cell-based; settings: dose 1-10000 nM
[5] = tested on: BaF3; assay: Inhibition of EGFR-C797S/T790M/del19 mutant in mouse BaF3 cells assessed as reduction in EGFR phosphorylation at 10 to 1000 nM by Western blotting analysis; format: cell-based; settings: dose 10-1000 nM
[6] = tested on: A549; assay: Anticancer activity against KRAS-mutated human A549 cells assessed as reduction in cell viability at 1 to 10000 nM incubated for 72 hrs by CellTiter-Glo assay; format: functional, cell-based; settings: dose 1-10000 nM
[7] = tested on: PC-9; format: functional, organism-based; settings: Homo sapiens, dose 50.0 mg/kg, route po, time 60.0 day
[8] = tested on: PC-9; format: functional, organism-based; settings: Homo sapiens, dose 50.0 mg/kg, route po, time 60.0 day; remark: listed apart in the source
[9] = tested on: BaF3; assay: Inhibition of EGFR-C797S/T790M/del19 mutant in mouse BaF3 cells assessed as reduction in S6 protein level at 10 to 1000 nM by Western blotting analysis; format: cell-based; settings: dose 10-1000 nM
[10] = tested on: PC-9; assay: Inhibition of EGFR T790M/del19 mutant in human PC-9 cells assessed as reduction in S6 phosphorylation at 10 to 1000 nM by Western blotting analysis; format: cell-based; settings: dose 10-1000 nM
[11] = tested on: PC-9; assay: Inhibition of EGFR T790M/del19 mutant in human PC-9 cells assessed as reduction in ERK phosphorylation at 10 to 1000 nM by Western blotting analysis; format: cell-based; settings: dose 10-1000 nM
[12] = tested on: PC-9; assay: Inhibition of EGFR T790M/del19 mutant in human PC-9 cells assessed as reduction in Akt phosphorylation at 10 to 1000 nM by Western blotting analysis; format: cell-based; settings: dose 10-1000 nM
[13] = tested on: BaF3; assay: Inhibition of EGFR-C797S/T790M/del19 mutant in mouse BaF3 cells assessed as reduction in Akt phosphorylation at 10 to 1000 nM by Western blotting analysis; format: cell-based; settings: dose 10-1000 nM
[14] = tested on: BaF3; assay: Inhibition of EGFR-C797S/T790M/del19 mutant in mouse BaF3 cells assessed as reduction in ERK protein level at 10 to 1000 nM by Western blotting analysis; format: cell-based; settings: dose 10-1000 nM
[15] = tested on: PC-9; assay: Anti-tumor activity against EGFR T790M/del19 mutant expressing gefitinib-resistant human PC-9 cells xenografted in Balb-c nu/nu mouse assessed as growth inhibition at 50 mg/kg, po administered for 42 days; format: functional, organism-based; settings: time 42.0 day
How it was run: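 Balb-c nu/nu mice were implanted subcutaneously with 6×10^6 PC9-triple-mutant or PC9-T790M cells in 100 µl 1:2 Matrigel. At a mean tumour volume of ~200 mm³, mice were randomized (top and bottom 5% excluded) and dosed once daily by oral gavage. Caliper volume (0.5×L×W²) was measured twice weekly and expressed relative to day 0. n≥6 per group; Mann-Whitney U test.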

[16] = tested on: BaF3; assay: Inhibition of EGFR-C797S/T790M/del19 mutant in mouse BaF3 cells assessed as reduction in Akt protein level at 10 to 1000 nM by Western blotting analysis; format: cell-based; settings: dose 10-1000 nM
[17] = tested on: PC-9; format: functional, organism-based; settings: Homo sapiens, dose 50.0 mg/kg, route po, time 15.0 day
[18] = tested on: BaF3; assay: Inhibition of EGFR-C797S/T790M/del19 mutant in mouse BaF3 cells assessed as reduction in ERK phosphorylation at 10 to 1000 nM by Western blotting analysis; format: cell-based; settings: dose 10-1000 nM
[19] = tested on: Ba/F3 EGFR-Del19/T790M/C797S; assay: Cytotoxicity against mouse Ba/F3 EGFR-Del19/T790M/C797S cells assessed as inhibition of cell viability by measuring fold change at 300 nM incubated for 72 hrs in presence of cetuximab by CellTiter-Glo assay; format: functional, cell-based

In the case of C=CC(=O)Nc1cc(Nc2nccc(-c3cn(C)c4ccccc34)n2)c(OC)cc1N(C)CCN(C)C, the inhibition [1] is reported as “Active”, the Activity [2] is reported as “Active” and the inhibition [3] is reported as “inactive”. The Activity [4] was “Active”, the inhibition [5] was “inactive” and the Activity [6] was “Active”. For the same molecule, the inhibition [7] was “Active”, the inhibition [8] was “Active” and the inhibition [9] was “inactive”. The inhibition [10] was “Active”, the inhibition [11] was “Active” and the inhibition [12] was “Active”. For the same molecule, the inhibition [13] was “inactive”, the inhibition [14] was “inactive” and the Activity [15] was “Active”. For the same molecule, the inhibition [16] was “inactive”, the Activity [17] was “inactive” and the inhibition [18] was “inactive”. For the same molecule, the Activity [19] was “inactive”.
